p97 inhibitor = inhibitors of human p97 ATPase; recombinant p97 ATPase, Kinase-Glo ATP luminescence, 3 h; inhibition, % at 8 µM; 0.42% of 220,000 active; AID 1481; in the data active = inhibition above about 15%;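 also: 0% = DMSO vehicle and 100% = wells lacking enzyme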
Target sequence (P55072 whole entry, looked up): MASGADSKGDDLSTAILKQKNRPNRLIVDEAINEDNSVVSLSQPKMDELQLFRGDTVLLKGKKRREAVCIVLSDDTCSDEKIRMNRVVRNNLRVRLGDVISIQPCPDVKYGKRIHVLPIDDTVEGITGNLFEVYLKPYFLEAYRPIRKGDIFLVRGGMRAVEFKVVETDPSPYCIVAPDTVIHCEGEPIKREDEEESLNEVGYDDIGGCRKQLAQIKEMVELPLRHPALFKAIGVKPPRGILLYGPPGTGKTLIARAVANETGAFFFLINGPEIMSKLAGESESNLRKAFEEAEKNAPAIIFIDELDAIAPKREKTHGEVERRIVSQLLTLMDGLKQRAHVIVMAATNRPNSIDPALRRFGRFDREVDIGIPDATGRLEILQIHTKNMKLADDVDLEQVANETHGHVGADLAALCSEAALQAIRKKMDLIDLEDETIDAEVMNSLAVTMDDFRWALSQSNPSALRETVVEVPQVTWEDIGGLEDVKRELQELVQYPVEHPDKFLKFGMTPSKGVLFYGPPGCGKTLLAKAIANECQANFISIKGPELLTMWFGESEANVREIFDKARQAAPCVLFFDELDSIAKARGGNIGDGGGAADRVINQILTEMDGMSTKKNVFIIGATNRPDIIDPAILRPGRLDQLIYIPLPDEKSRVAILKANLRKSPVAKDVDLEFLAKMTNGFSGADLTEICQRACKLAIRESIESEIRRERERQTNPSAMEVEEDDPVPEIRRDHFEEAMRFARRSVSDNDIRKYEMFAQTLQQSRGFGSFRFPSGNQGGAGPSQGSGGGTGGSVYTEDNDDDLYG
ROMK mod = modulators of human ROMK potassium channel; P48048; Tet-inducible ROMK, thallium flux fluorescence; actives lie on both sides; B-score at 10 µM; 2% of 130,000 active; AID 1918;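 active = signal ratio slope over the read window, or its plate-corrected B-score, at least 3 SD from the plate mean, either direction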;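 also: B-score of the F/F0 ratio slope over 7 to 12 s after thallium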
Cl transport mod = modulators of human KCC2 chloride dependent transport. Q9H2X9. B-score of Tl+ flux slope (higher = more flux/activation; lower = inhibition) at 10 µM. KCC2 cells, thallium flux FluoZin-2 fluorescence. AID 1456. 2.2% of 190,000 active;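 active = thallium flux slope and its plate-corrected score both differing from the plate sample mean at a set confidence after two filtering rounds, in either direction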;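 also: slope of fluorescence scaled to starting intensity during 10 to 20 s after thallium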
Redox H2O2 prof = compounds producing H2O2 with reducing agent – biochemical, NIH compound library profiling, artefact control for MLSCN library redox annotation, primary screen. activation, % at 10 µM. AID 878. 0.03% of 200,000 active. DTT-dependent redox cycling H2O2, phenol red/HRP absorbance; 100% = 100 µM peroxide control, 0% = buffer;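 active = activation of at least 50% relative to the plate's high and low controls in the primary single-dose screen; inactive = activation below 50%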;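 also: compound incubated with DTT at 0.8 mM final as the reducing agent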
PKD1 inh = blocks activity of human protein kinase D1. PKD1 kinase fluorescence polarization assay. inhibition, % (no concentration beside the values). 0.056% of 200,000 active; in the data active = inhibition above about 50%
Mdm2 ligase inh = blocks human Mdm2 ubiquitin ligase activity | 0.11% of 210,000 active | cell-based MDM2 ubiquitination luciferase reporter, 2 h; 0 = plate control, 100 = twice control, blank-subtracted | Q00987 | signal enhancement, % at 5 µM;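 active = signal enhancement of 30% or more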;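 also: luminescence tracks abundance of the self-degrading MDM2-luciferase fusion protein; higher signal means inhibition of MDM2 E3 ligase activity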
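Assay system: stable mammalian line carrying autodegrading MDM2–luciferase fusion reporter; amount: 2000 cells seeded into each well; buffer or medium: DMEM; benchmarks: plate control and blank wells; signal: luciferase luminescence; timing: 2 h compound exposure at 37 °C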
ROMK retest = confirmation of human ROMK potassium channel modulators | shares compounds with ROMK mod | ROMK thallium flux, fluorescence ratio; hits give low values | normalized thallium flux (F/F0 slope) at 10 µM | 54% of 3,000 active;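 active = Flux at 10 µM at least 3 SD below or above vehicle control mean in one or both replicates; inconclusive = no clear call, values can overlap the other calls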
* marks the source's active call; other numbers are inactive results; u = inconclusive; x = no result shown. Sampled rows, rich in hits. Any-hit rate of the full collection: about 3.4%.

SMILES	p97 inhibitor	ROMK mod	Cl transport mod	Redox H2O2 prof	PKD1 inh	Mdm2 ligase inh	ROMK retest
Cc1c(C(=O)N(Cc2cccs2)C2CCS(=O)(=O)C2)oc2ccccc12 (stereo not given)	-4.0	-0.458	-3.5	0.0	7.8	-22.1	x
CCCCn1c(CNC(=O)CCC)nc2ccccc21	0.8	x	-0.00832	-0.6	-5.3	-19.8	x
Cc1c(C#N)c2ccccc2n1CC(=O)N1CCc2ccccc2C1	-2.0	x	0.0355	-0.6	-1.4	x	x
CCOC(=O)C1=C(N)OC(CCl)=C(C#N)C1c1ccsc1 (stereo not given)	4.3	-3.47*	-0.192	0.5	-1.5	-13.5	0.0602*
O=C(c1cccc(COc2ccc(Cl)cc2Cl)c1)N1CCN(c2ccccn2)CC1	-7.8	x	-1.45	0.5	-5.8	-48.7	x
COC(=O)C1CCN(C(=O)COC(=O)c2n[nH]c3ccccc23)CC1	-2.4	-0.0642	-0.0299	0.5	-9.1	-12.6	0.0767
CC(=O)c1ccc(NC(=O)Cn2c3ccccc3c3nc(=O)cc(C)n32)cc1	8.5	x	-0.64	x	x	-6.0	0.0857
COCCn1c(=NC(=O)CSCC(=O)Nc2cc(C)on2)sc2cc(C(=O)OC)ccc21	8.6	-0.051	-0.377	0.2	-15.6	-5.3	0.0791
Cc1cc(C)c(C)c(S(=O)(=O)NC2CCN(Cc3ccccc3)CC2)c1C	0.3	-4.03*	0.0424	-1.2	-10.9	-3.7	0.0635*
C=CCn1c(SCC(N)=O)nnc1-c1cccc(Br)c1	6.8	x	0.377	1.9	-3.7	-3.4	0.0872
CCOc1ccc(NC(=O)c2cccc(OC(=S)N3CCC(C)CC3)c2)cc1	-4.8	x	0.00172	-6.0	-11.4	-1.8	x
CCOC(=O)C1CCCN(C(=O)CSc2ccccc2)C1 (stereo not given)	3.2	0.66	0.718	-0.4	0.7	11.6	x
Cc1nn(-c2ccccc2)c(N)c1Sc1ccccc1[N+](=O)[O-]	0.5	x	-0.422	0.3	-11.3	-10.8	x
CC(C)CNC(=S)NC1CC2CCCC(C1)N2C1CCCCC1 (stereo not given)	-0.4	-3.32	1.51	0.1	1.2	-12.5	0.0542*
Cc1ccc(NC(=O)N2CCCN(Cc3ccc(F)cc3)C2)cc1C	-3.8	-4.03*	x	-0.5	0.3	-13.4	0.0562*
CC(C)CCNC(=O)CN(Cc1ccc2c(c1)OCO2)C(=O)Cn1nnc(-c2cccs2)n1	5.7	-3.05*	x	-0.1	-11.7	-14.8	0.0678*
CC1=C/C(=C\C=C(C#N)C#N)N(C)c2ccccc21	-1.2	-3.99*	-2.05	x	x	-8.4	0.0414*
CCC1=NN2C(=N)/C(=C/c3cc(C)n(Cc4ccccc4)c3C)C(=O)N=C2S1	1.8	x	2.1	x	x	-5.7	x
CCC(C)(C)n1nnnc1C(C(C)C)N(CCN1CCOCC1)Cc1cc2cccc(C)c2[nH]c1=O (stereo not given)	-1.8	-2.9*	-0.385	-0.1	7.2	0.9	0.055*
CCc1[nH]nc2c1C(c1ccc(C)o1)C(C#N)=C(N)O2 (stereo not given)	3.6	-2.46	-0.0403	0.0	6.3	x	x
Cc1ccccc1N1C(=O)c2sc3nc4c(c(=O)n3c2C1=O)CCC4	-0.7	-3.13*	x	-0.1	3.4	-11.8	0.0778
N[C@@H](Cc1cc(I)c(Oc2ccc(O)c(I)c2)c(I)c1)C(=O)O	5.2	x	-2.17	-1.3	-9.1	x	x
Cc1ccc2nsnc2c1NC(=O)CCl	7.9	-13.1*	0.0893	-0.4	-2.3	0.1	0.0789
CCc1ccc(-n2c(SCc3c(C)noc3C)nnc2-c2ccncc2)cc1	-5.8	0.017	-0.947	0.0	0.2	-2.9	x
CCC(C(=O)Nc1ccccc1C(=O)N1CCCC1)N1C(=O)c2ccccc2C1=O (stereo not given)	13.1	x	-0.216	0.3	-1.4	-9.5	x
SMILES	p97 inhibitor	ROMK mod	Cl transport mod	Redox H2O2 prof	PKD1 inh	Mdm2 ligase inh	ROMK retest
N#C/C(=C(/O)CN1CCCC1)c1nc(-c2ccccc2)cs1	3.4	x	0.169	x	x	-11.7	x
Cc1noc(NS(=O)(=O)c2ccc(NC(=O)c3ccoc3C)cc2)c1C	3.9	x	0.311	0.0	-4.3	-12.3	x
N#CC1=C(N)N(c2ccccc2)C(c2ccccc2)C1(C#N)C#N (stereo not given)	-1.5	-3.04*	0.535	0.9	-4.6	-12.7	0.0546*
CN(c1ccccc1)S(=O)(=O)c1cccc(NC(=O)c2cncc(Br)c2)c1	0.1	x	-0.00806	x	x	x	x
O=C(O)c1cccc(NC2=C(Cl)C(=O)c3ccccc3C2=O)c1	3.3	-1.91	-2.27	1.5	0.9	-1.7	0.0558*
Cc1ccc(N/C(N)=N/c2nc(CSc3ccc(C)cc3)cc(=O)[nH]2)cc1	2.4	0.178	-0.416	0.9	3.7	-13.6	x
O=C(Cn1nc(CNc2ccc(Cl)cc2)[n+]2c1CCCCC2)c1ccc(Br)cc1	7.2	-3.72*	-0.165	0.1	13.6	x	0.0533*
CC1(C)CC(=O)C2=C(C1)N(CCN1CCOCC1)C1=C(C(=O)CC(C)(C)C1)C2c1cccc(Cl)c1	-3.3	-2.96*	x	-2.9	6.9	-6.8	0.0524*
O=C(CN1CCN(C(c2ccccc2)c2ccccc2)CC1)N1CCN(c2ccccc2)CC1	-0.5	-3.66*	0.0919	x	x	-6.4	0.0627*
COc1ccc(OCC(O)Cn2c(=N)n(Cc3ccccc3)c3ccccc32)cc1 (stereo not given)	5.2	-7*	0.58	1.9	4.0	0.3	0.0481*
O=c1[nH]c(CSc2nc3ccccc3[nH]2)nc2c1cnn2-c1ccccc1	7.2	-3.44*	-1.05	0.3	-7.5	-8.4	0.0529*
COc1ccc(OC)c(CNC(=O)CCCc2cn(C)c3ccccc23)c1	2.6	1.28*	-2.48	0.2	0.9	x	u
O=C(/C=C/c1ccco1)Nc1ccccn1	-2.0	1.79*	1.23	0.0	-4.0	-21.1	0.0847
COc1ccc(C2=NOC(C(=O)NCc3ccco3)C2)cc1 (stereo not given)	1.2	3.89*	-0.923	0.2	2.8	-1.9	u
COC(=O)CC1C(=O)NCCN1C(=S)NC(=O)c1ccccc1[N+](=O)[O-] (stereo not given)	3.0	x	0.124	0.0	5.6	-15.0	x
CC(=O)NCCC(=O)N1CCCC(C(=O)c2ccc3c4c(cccc24)CC3)C1 (stereo not given)	5.1	-0.649	0.272	-0.8	-3.9	-5.6	x
Cc1ccc(N2CCN(C(=O)CN3C(=O)c4ccccc4C3=O)CC2)cc1	2.1	1.89*	-0.677	0.0	1.4	-14.5	0.0738
CCOC(=O)CCNC(=O)c1ccccc1Br	-1.4	x	-0.307	-2.3	-11.3	-5.9	0.0759
O=C(O)c1ccc(N/N=C/C2=C(N3CCOCC3)C(=C\c3ccccc3)/CC2)cc1	5.8	x	0.0517	x	x	-10.4	0.0451*
Cc1ccc(S(=O)(=O)Oc2ccc(C)cc2/C=N/N=C2\NC(=O)C(C)S2)cc1 (stereo not given)	-1.8	0.283	-1.48	2.7	-2.3	-3.9	x
Cc1ccc2nc3cc([N+](=O)[O-])cc([N+](=O)[O-])c3cc2c1	5.9	-2.04	-0.484	-1.4	-8.5	8.6	x

High-throughput results (PubChem BioAssay)
